The list is not random: actives were taken first. Their share in the collection is about 0.77%.
mIAP activ – increases mouse intestinal alkaline phosphatase activity; muIAP, CDP-Star luminescence, 30 min; active compounds read high; 1 = vehicle-only enzyme signal, 0 = enzyme-free wells; activation factor at 10 µM; 330,000 compounds, 0.24% hits;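 active = activation factor of at least 2 at 20 µM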
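Assay system: mouse IAP enzyme / Compound: DMSO-dissolved test compounds / Timing: 30 min, room temperature / Measured by: luminescence from enzymatic CDP-Star hydrolysis / Control set: DMSO-only wells, enzyme-free buffer wells as negative control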
hIAP block – blocks human intestinal alkaline phosphatase | purified IAP, CDP-Star luminescence, 30 min | P09923 | 330,000 compounds, 0.12% hits | inhibition, % at 10 µM;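 active = inhibition reaching a set limit with compound at 10 µM in the primary screen, cut at about 35% in these data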;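 note: plate controls were DMSO wells with enzyme for no effect and no-enzyme buffer wells for full effect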
Target sequence (P09923 whole entry, looked up): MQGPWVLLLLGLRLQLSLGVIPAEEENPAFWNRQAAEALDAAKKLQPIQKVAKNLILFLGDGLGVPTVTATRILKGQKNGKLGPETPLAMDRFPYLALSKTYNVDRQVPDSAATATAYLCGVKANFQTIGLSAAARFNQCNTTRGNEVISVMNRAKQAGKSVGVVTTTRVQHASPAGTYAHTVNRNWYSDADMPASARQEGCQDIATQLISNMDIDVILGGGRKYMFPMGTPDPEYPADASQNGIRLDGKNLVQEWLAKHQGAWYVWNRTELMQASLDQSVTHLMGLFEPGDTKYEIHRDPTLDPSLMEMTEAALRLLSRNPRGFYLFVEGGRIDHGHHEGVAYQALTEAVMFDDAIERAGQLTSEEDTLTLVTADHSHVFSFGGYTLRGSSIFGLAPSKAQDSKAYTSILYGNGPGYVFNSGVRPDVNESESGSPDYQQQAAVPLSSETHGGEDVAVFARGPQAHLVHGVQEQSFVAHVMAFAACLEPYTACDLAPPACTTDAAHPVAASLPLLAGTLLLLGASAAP
mIAP inh – mouse IAP inhibition. 330,000 compounds, 0.2% hits. inhibition, % at 10 µM. purified mouse IAP, CDP-Star luminescence, 30 min;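 active = inhibition of at least 40% at 10 µM in the primary screen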;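 note: plate controls were DMSO with enzyme for no effect and no enzyme wells for full effect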
bIAP act – intestinal alkaline phosphatase (bovine) activation; purified bovine IAP, CDP-star luminescence, 30 min; active compounds read high; fold of DMSO-control signal, blank-subtracted; activation factor at 20 µM; 200,000 compounds, 0.17% hits; AID 1016;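 active = activation factor of 2 or more at 20 µM, a signal rise over negative controls twice the positive control's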
bIAP inh – blocks bovine intestinal alkaline phosphatase activity; purified bovine IAP, CDP-star luminescence, 30 min; inhibition, % at 20 µM; 190,000 tested, under 10 active; AID 1019;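 active = over 50% inhibition of intestinal alkaline phosphatase at 20 µM in the single-dose screen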
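test system = bovine IAP enzyme | medium = DEA buffer 100 mM, pH 9.8, with MgCl2 1.0 mM, ZnCl2 0.02 mM | detection = luminescence | dosing = single compound dose of 20 µM, 2% DMSO final | incubation = 30 min reaction at room temperature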
hIAP act – increases human intestinal alkaline phosphatase activity | purified human IAP, CDP-Star luminescence, 30 min; active compounds read high; 1 = vehicle-only enzyme, 0 = enzyme-free background | activation factor at 10 µM | 330,000 compounds, 0.16% hits | AID 2524;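 active = activation factor of the enzyme at least 2-fold when tested at 20 µM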
hIAP act confirm – human IAP activation confirmation; shares compounds with hIAP act; activation (%Activity, negative = activation), % at 8.3 µM; purified IAP, CDP-Star luminescence, 30 min; active compounds read low; 880 compounds, 10% hits;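 active = at least twofold enzyme activation in any of six single-dose repeats, which the averaged readout prints as negative percent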
An asterisk follows results filed as active; . = not tested or not shown.

SMILES	mIAP activ	hIAP block	mIAP inh	bIAP act	bIAP inh	hIAP act	hIAP act confirm
Cc1nn(C)c(C)c1NC(=O)Nc1cccc(C(F)(F)F)c1	1	-6	-4	0.9	6	1.1	.
COc1cc(/C=C2\SC(=S)N(NC(=O)c3ccc(O)cc3)C2=O)ccc1O	0.66	44*	34	.	.	0.56	2
CC(C)(C)OC(=O)NCCCC[C@H](NC(=O)c1[nH]cnc1C(=O)Nc1ccc(CNC(=O)OC(C)(C)C)cc1)C(=O)OC(C)(C)C	1	-172	-2	.	.	2.7*	8
Cc1ccc2occ(/C=N/NC(=O)c3ccncc3)c(=O)c2c1	0.9	-131	10	.	.	2.3*	-31
C[C@H](NC(=O)c1[nH]cnc1C(=O)Nc1ccon1)c1ccccc1	0.85	-80	15	.	.	1.8	.
O=C(NCCS(=O)(=O)N1CCN(c2cccc(Cl)c2)CC1)c1cc(=O)c2ccccc2o1	0.91	39*	9	.	.	0.61	-5
CC(C)c1ccc(NC(=O)c2cccc(Br)c2)cc1	1	-145	-1	0.8	18	2.4*	-13
COc1c(-c2ccc(O)cc2)oc2cc(O)cc(O)c2c1=O	0.87	28	13	.	.	0.71	.
CN(Cc1ccccc1)C(=O)c1[nH]cnc1C(=O)Nc1nccs1	1	-145	0	.	.	2.5*	-141*
S=C(Nc1ccc(Cl)cc1)NC1CC2CCC(C1)N2Cc1ccccc1 (centres undefined)	2.3*	-26	-126	1.1	-15	1.3	.
Cn1nc(C(=O)NNC(=O)c2ccc(Cl)c(S(N)(=O)=O)c2)c2ccccc2c1=O	0.67	-105	33	.	.	2.1*	2
O=c1c2c(O)cc(O)cc2oc2c(O)ccc(O[C@H]3O[C@@H](CO)[C@H](O)[C@@H](O)[C@@H]3O)c12	0.91	0	10	.	.	1	.
COc1ccc(NC(=O)NN2CCN(C)CC2)cc1OC	1	-14	-4	.	.	1.1	.
COc1ccc(Cl)cc1S(=O)(=O)N1CCC(C(=O)NCc2ccco2)CC1	0.95	-7	5	.	.	1.1	.
O=C(COC(=O)c1cn(-c2ccccc2)nc1-c1ccccc1)Nc1ncc(Cl)cc1Cl	0.95	7	5	.	.	0.93	.
CC(OC(=O)CNC(=O)c1sc2ccccc2c1Cl)C(=O)NC1(C#N)CCCCC1 (centres undefined)	1	12	-1	.	.	0.88	.
CN(C)c1ccc(/C=C2/C=C(c3ccc4c(c3)CCCC4)OC2=O)cc1	0.67	43*	33	.	.	0.57	4
CCOc1cc(C2C(C(=O)c3ccco3)=C(O)C(=O)N2CC2CCCO2)ccc1O (centres undefined)	0.99	21	1	.	.	0.79	.
CCN1/C(=C/c2ccc3ccccc3[n+]2CC)C=Cc2ccccc21	0.74	36*	26	0.3	.	0.64	-49
CN1C(=O)/C(=C/c2cc(N=Nc3ccccc3)ccc2O)SC1=S	0.6	46*	40*	0.7	28	0.54	-54
CCCCCCc1nc(C(N)=O)c2[nH]c(=O)n(-c3ccc(OCC)cc3)c2n1	1	-131	-3	.	.	2.3*	2
CCc1ccc(NC(=O)C2CCN(S(=O)(=O)c3ccc4c(c3)N(C(C)=O)CCO4)CC2)cc1	1.5	39*	-46	.	.	0.61	-37
Cc1nn2c(C(F)(F)F)cc(-c3ccc(Cl)cc3)nc2c1C(=O)N1CCOCC1	1	-177	-2	0.9	8	2.8*	8
O=C(Nc1cc(-c2ccccc2)[nH]n1)c1ccccc1F	1.1	-16	-7	.	.	1.2	.
CCOc1ccc(C2NC(=O)C(C#N)=C(S)N2c2ccc(C)cc2)cc1OC (centres undefined)	0.86	-103	14	0.9	7	2*	-77
CSCCC(NS(=O)(=O)c1ccccc1F)C(=O)N1CCCCCC1 (centres undefined)	1.1	-20	-5	.	.	1.2	.
Cc1ccc(NS(=O)(=O)c2ccc(NC(=O)c3cccs3)cc2)c(C)c1	0.89	5	11	1	-3	0.95	.
O=C(NCc1nnc(SCC(=O)N2CCN(c3ccccc3)CC2)o1)c1c(F)cccc1F	1.1	-23	-13	.	.	1.2	.
CCOC(=O)/C(O)=C(\C#N)c1nc2ccccc2[nH]1	1	10	-1	1	-4	0.9	.
